Test results taken from ChEMBL document CHEMBL2434969, “[(4-Hydroxyl-benzo[4,5]thieno[3,2-c]pyridine-3-carbonyl)-amino]-acetic acid derivatives; HIF prolyl 4-hydroxylase inhibitors as oral erythropoietin secretagogues” (Bioorg Med Chem Lett, 2013).
Activity calls are given as the source filed them. The calls are words filed in the database; no cut-off is given here.

Legend:
Mus musculus [1] = assay: Anti-anemia activity in ICR mouse assessed as increase in hemoglobin level at 50 mg/kg, qd administered for 12 days measured on day 16; assay type: functional, organism-based; set-up: dose 50 mg/kg
Summary of the method: (§1)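 Normal male ICR mice, 6 weeks old, dosed once daily for 4 days (QDx4) or 12 days (QDx12) alongside a vehicle group. Mice were split into groups by blood sampling day (D5, D8, D13, D16). Hematocrit, RBC count and Hb were measured in blood. Statistics: P<0.05 and P<0.01 vs vehicle at each sampling time.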

Mus musculus [2] = assay: Anti-anemia activity in ICR mouse assessed as increase in hemoglobin level at 50 mg/kg, qd administered for 12 days measured on day 13; assay type: functional, organism-based; set-up: dose 50 mg/kg; summary of the method: as §1
Mus musculus [3] = assay: Anti-anemia activity in ICR mouse assessed as increase in hemoglobin level at 50 mg/kg, qd administered for 4 days measured on day 8; assay type: functional, organism-based; set-up: dose 50 mg/kg; summary of the method: as §1
Mus musculus [4] = assay: Anti-anemia activity in ICR mouse assessed as increase in hemoglobin level at 50 mg/kg, qd administered for 4 days measured on day 5; assay type: functional, organism-based; set-up: dose 50 mg/kg; summary of the method: as §1
Mus musculus [5] = assay: Anti-anemia activity in ICR mouse assessed as increase in red blood cell count at 50 mg/kg, qd administered for 12 days measured on day 16; assay type: functional, organism-based; set-up: dose 50 mg/kg; summary of the method: as §1
Mus musculus [6] = assay: Anti-anemia activity in ICR mouse assessed as increase in red blood cell count at 50 mg/kg, qd administered for 12 days measured on day 13; assay type: functional, organism-based; set-up: dose 50 mg/kg; summary of the method: as §1
Mus musculus [7] = assay: Anti-anemia activity in ICR mouse assessed as increase in red blood cell count at 50 mg/kg, qd administered for 4 days measured on day 8; assay type: functional, organism-based; set-up: dose 50 mg/kg; summary of the method: as §1
Mus musculus [8] = assay: Anti-anemia activity in ICR mouse assessed as increase in red blood cell count at 50 mg/kg, qd administered for 4 days measured on day 5; assay type: functional, organism-based; set-up: dose 50 mg/kg; summary of the method: as §1
Mus musculus [9] = assay: Anti-anemia activity in ICR mouse assessed as increase in hematocrit level at 50 mg/kg, qd administered for 12 days measured on day 16; assay type: functional, organism-based; set-up: dose 50 mg/kg; summary of the method: as §1
Mus musculus [10] = assay: Anti-anemia activity in ICR mouse assessed as increase in hematocrit level at 50 mg/kg, qd administered for 12 days measured on day 13; assay type: functional, organism-based; set-up: dose 50 mg/kg; summary of the method: as §1
Mus musculus [11] = assay: Anti-anemia activity in ICR mouse assessed as increase in hematocrit level at 50 mg/kg, qd administered for 4 days measured on day 8; assay type: functional, organism-based; set-up: dose 50 mg/kg; summary of the method: as §1
Mus musculus [12] = assay: Anti-anemia activity in ICR mouse assessed as increase in hematocrit level at 50 mg/kg, qd administered for 4 days measured on day 5; assay type: functional, organism-based; set-up: dose 50 mg/kg; summary of the method: as §1
[13] = Bioavailability in CD1 mouse at 4 mg/kg, iv; assay type: ADME, organism-based; settings: in vivo
[14] = Volume of distribution at steady state in CD1 mouse at 4 mg/kg, iv; assay type: ADME, organism-based; set-up: dose 4 mg/kg, route intravenous; settings: in vivo, read-out: Vdss
[15] = Clearance in CD1 mouse at 4 mg/kg, iv; assay type: ADME, organism-based; set-up: dose 4 mg/kg, route intravenous; settings: in vivo
[16] = Half life in CD1 mouse at 4 mg/kg, iv; assay type: ADME, organism-based; set-up: dose 4 mg/kg, route intravenous; settings: in vivo
[17] = AUC (0 to t) in CD1 mouse at 4 mg/kg, iv; assay type: ADME, organism-based; set-up: dose 4 mg/kg, route intravenous; settings: plasma
[18] = AUC (0 to t) in CD1 mouse at 20 mg/kg, po; assay type: ADME, organism-based; set-up: dose 20 mg/kg, route oral; settings: plasma
[19] = Cmax in CD1 mouse at 20 mg/kg, po; assay type: ADME, organism-based; set-up: dose 20 mg/kg, route oral; settings: in vivo
[20] = Tmax in CD1 mouse at 20 mg/kg, po; assay type: ADME, organism-based; set-up: dose 20 mg/kg, route oral; settings: in vivo
[21] = Metabolic stability in human S9 fraction assessed as compound remaining measured at 60 mins; assay type: ADME; settings: read-out: Stability
[22] = Metabolic stability in mouse S9 fraction assessed as compound remaining measured at 60 mins; assay type: ADME; settings: s9, 1 h
[23] = Metabolic stability in human microsomes assessed as compound remaining measured at 60 mins; assay type: ADME, Microsome; settings: read-out: Stability
[24] = Metabolic stability in mouse microsomes assessed as compound remaining measured at 60 mins; assay type: ADME, Microsome; settings: read-out: Stability

## O=C(O)CNC(=O)c1nc(Cl)c2ccccc2c1O
Mus musculus [1]
  inhibition: Active
Mus musculus [2]
  inhibition: Active
Mus musculus [3]
  inhibition: Active
Mus musculus [4]
  inhibition: Active
Mus musculus [5]
  inhibition: Active
Mus musculus [6]
  inhibition: Active
Mus musculus [7]
  inhibition: Active
Mus musculus [8]
  inhibition: Active
Mus musculus [9]
  inhibition: Active
Mus musculus [10]
  inhibition: Active
Mus musculus [11]
  inhibition: Active
Mus musculus [12]
  inhibition: Active

## O=C(O)CNC(=O)c1nc(Cl)c2c(sc3ccccc32)c1O
[13]
  bioavailability: 63.2%
[14]
  Vd: 0.503 L/kg
[15]
  clearance: 3.92 mL/min/kg
[16]
  half-life: 2.79 h
[17]
  AUC(0-t): 17000 ng·h/mL
[18]
  AUC(0-t): 53700 ng·h/mL
[19]
  Cmax: 15100 ng/mL
[20]
  Tmax: 0.5 h
[21]
  remaining at 1 h: 101%
[22]
  Stability: 125.7%
[23]
  remaining at 1 h: 119%
[24]
  remaining at 1 h: 68.6%
